Experimental data from ChEMBL document CHEMBL1143800, “Design and synthesis of new pyranoxanthenones bearing a nitro group or an aminosubstituted side chain on the pyran ring. Evaluation of their growth inhibitory activity in breast cancer cells” (Eur J Med Chem, 2007).

Tests used:
[1] = tested on: MDA-MB-231; assay: Antiproliferative activity against human MDA-MB-231 cells after 72 hrs; format: functional, cell-based; conditions: MDA-MB-231, 72 h
Method in brief: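 MDA-MB-231 (ER-negative) monolayers in EMEM with 10% FBS, L-glutamine, pyruvate, NEAA, insulin at 37 °C, 5% CO2. Seeded 1 × 10⁴ cells/well with serum and dosed 24 h later with compound at 1–100 (DMSO and/or ethanol stocks diluted into medium). After 72 h, 3 h WST-1 read at 450 nm (ref 650). IC50 = concentration halving OD versus untreated controls. Mean ± SD, three independent experiments.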

[2] = tested on: MDA-MB-231; assay: Antiproliferative activity against human MDA-MB-231 cells at 10 uM after 72 hrs; format: functional
Method in brief: (§1)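 MDA-MB-231 cells grown in serum-containing EMEM (10% FBS) were plated at 1 × 10⁴ cells/well. 24 h later they were exposed to a single compound level in fresh serum medium, using DMSO/ethanol stocks diluted into the medium. At 72 h, WST-1 was added for 3 h and formazan read at 450 nm (ref 650). Values are % growth inhibition versus controls, averaged ± SD over three experiments, each in triplicate.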

[3] = tested on: MDA-MB-231; assay: Antiproliferative activity against human MDA-MB-231 cells at 3 uM after 72 hrs; format: functional; method in brief: as §1
[4] = tested on: MDA-MB-231; assay: Antiproliferative activity against human MDA-MB-231 cells at 30 uM after 72 hrs; format: functional; method in brief: as §1
[5] = tested on: MDA-MB-231; assay: Antiproliferative activity against human MDA-MB-231 cells at 100 uM after 72 hrs; format: functional; method in brief: as §1
[6] = tested on: MDA-MB-231; assay: Antiproliferative activity against human MDA-MB-231 cells at 1 uM after 72 hrs; format: functional; method in brief: as §1

IC50 [1] | SMILES | Activity [2] | Activity [3] | Activity [4] | Activity [5] | Activity [6]
> 100 µM | CCN(CC)CCNc1cc2c(c3oc4ccccc4c(=O)c13)C=C([N+](=O)[O-])C(C)(C)O2 | – | – | – | – | –
44 µM | CCN(CC)CCNC1Cc2c(cc(OC)c3c(=O)c4ccccc4oc23)OC1(C)C (configuration not stated) | 15% | 12% | 15% | 74% | 12%
68 µM | CCN(CC)CCNc1cc2c(c3oc4ccccc4c(=O)c13)CC(NC(=O)CN(CC)CC)C(C)(C)O2 (configuration not stated) | – | – | – | 75% | –
57 µM | COc1cc2c(c3oc4ccccc4c(=O)c13)CC(NCCN(C)C)C(C)(C)O2 (configuration not stated) | 15% | 12% | 15% | 74% | 12%
46 µM | CN(C)CCNc1cc2c(c3oc4ccccc4c(=O)c13)CC(NCCN(C)C)C(C)(C)O2 (configuration not stated) | 20% | 20% | – | – | 20%
51 µM | COc1cc2c(c3oc4ccccc4c(=O)c13)CC(NC(=O)CN(C)C)C(C)(C)O2 (configuration not stated) | 15% | 12% | 15% | 74% | 12%
50 µM | CN(C)CCNc1cc2c(c3oc4ccccc4c(=O)c13)CC(NC(=O)CN(C)C)C(C)(C)O2 (configuration not stated) | 20% | 20% | – | – | 20%
21 µM | CN(C)CCNc1cc2c(c3oc4ccccc4c(=O)c13)C=C([N+](=O)[O-])C(C)(C)O2 | – | – | – | – | –
> 100 µM | CN(C)CCNc1cc2c(c3oc4ccccc4c(=O)c13)CC([N+](=O)[O-])C(C)(C)O2 (configuration not stated) | 20% | 20% | – | – | 20%
53 µM | COc1cc2c(c3oc4ccccc4c(=O)c13)CC(N)C(C)(C)O2 (configuration not stated) | 15% | 12% | 15% | 74% | 12%
> 100 µM | CCN(CC)CCNc1cc2c(c3oc4ccccc4c(=O)c13)CC([N+](=O)[O-])C(C)(C)O2 (configuration not stated) | – | – | 20% | 20% | –
73 µM | CCN(CC)CCNc1cc2c(c3oc4ccccc4c(=O)c13)CC(NCCN(CC)CC)C(C)(C)O2 (configuration not stated) | – | – | – | 75% | –
38 µM | CN(C)CCNc1cc2c(c3oc4ccccc4c(=O)c13)CC(N)C(C)(C)O2 (configuration not stated) | 20% | 20% | – | – | 20%
62 µM | CCN(CC)CCNc1cc2c(c3oc4ccccc4c(=O)c13)CC(N)C(C)(C)O2 (configuration not stated) | – | – | – | 75% | –
52 µM | CCN(CC)CC(=O)NC1Cc2c(cc(OC)c3c(=O)c4ccccc4oc23)OC1(C)C (configuration not stated) | 15% | 12% | 15% | 74% | 12%
